Measurements pooled from the literature.
Protocols differ between the studies behind these lines. Values after ≈ are worked out from the molar mass of the structure shown.
Method: broth dilution

SMILES	organism	test	test system	conditions	measurement	value
CC(=O)N1CCN(c2ccc(OCC3COC(Cn4ccnc4)(c4ccc(Cl)cc4Cl)O3)cc2)CC1 (centres unmarked)	Aspergillus niger	microbial growth		48 h	MIC	7.8 µg/mL (≈ 14.7 µM)
O=C(Nc1cccc(Cl)c1)c1ccc(COC(Cn2ccnc2)c2ccc(Cl)cc2Cl)cc1 (centres unmarked)	Lodderomyces parapsilosis	microbial growth			MIC80	0.06 µg/mL (≈ 0.12 µM)
C[C@@H]1O[C@@H]1P(=O)(O)O	Neisseria gonorrhoeae	microbial growth	ATCC49226		MIC	31.2 µg/mL
C/C(=N\CCNCCNCC/N=C(\C)c1c(O)c2ccccc2oc1=O)c1c(O)c2ccccc2oc1=O	Aspergillus niger	microbial growth		48 h	MIC	31.2 µg/mL (≈ 60.3 µM)
COc1cc(C=O)ccc1OC1=C(Cl)C(=O)c2ccccc2C1=O	Aspergillus niger	microbial growth			MIC	12 µg/mL (≈ 35 µM)
O=C(Nc1ccc(F)cc1)c1ccc(COC(Cn2ccnc2)c2ccc(Cl)cc2Cl)cc1 (centres unmarked)	Lodderomyces parapsilosis	microbial growth			MIC80	0.125 µg/mL (≈ 0.258 µM)
O=C1OC[C@H]2OC(O)[C@H](O)[C@@H](O)[C@@H]2OC(=O)c2cc(O)c(O)c(O)c2-c2c(O)c(O)c3oc(=O)c4c(c(O)c(O)c5oc(=O)c2c3c54)-c2c1cc(O)c(O)c2O (mixture of isomers)	Streptococcus sobrinus	microbial killing			MBC	200 µg/mL
CC1CCC(C(C)C)C(OC2=C(Cl)C(=O)c3ccccc3C2=O)C1 (centres unmarked)	Aspergillus niger	microbial growth			MIC	12 µg/mL (≈ 34.6 µM)
C/C(=N\CCNCC/N=C(\C)c1c(O)c2ccccc2oc1=O)c1c(O)c2ccccc2oc1=O	Aspergillus niger	microbial growth		48 h	MIC	62.5 µg/mL (≈ 131 µM)
COc1ccc(NC(=O)c2ccc(COC(Cn3ccnc3)c3ccc(Cl)cc3Cl)cc2)cc1 (centres unmarked)	Lodderomyces parapsilosis	microbial growth			MIC80	0.125 µg/mL (≈ 0.252 µM)
O=C1O[C@H]2[C@@H]3OC(=O)c4cc(O)c(O)c(O)c4-c4c(O)c(O)c5oc(=O)c6c(c(O)c(O)c7oc(=O)c4c5c76)-c4c(cc(O)c(O)c4O)C(=O)OC[C@H]3OC(O)[C@@H]2OC(=O)c2cc(O)c(O)c(O)c2-c2c1cc(O)c(O)c2O (mixture of isomers)	Streptococcus sobrinus	microbial growth		24 h	MIC	100 µg/mL
Cc1ccc(NC(=O)c2ccc(COC(Cn3ccnc3)c3ccc(Cl)cc3Cl)cc2)cc1 (centres unmarked)	Lodderomyces parapsilosis	microbial growth			MIC80	0.06 µg/mL (≈ 0.125 µM)
C[C@@H]1O[C@@H](OC[C@H]2O[C@@H](Oc3c(-c4ccc(O)c(O)c4)oc4cc(O)cc(O)c4c3=O)[C@H](O)[C@@H](O)[C@@H]2O)[C@H](O)[C@H](O)[C@H]1O	Streptococcus sobrinus	microbial growth		24 h	MIC	200 µg/mL (≈ 328 µM)
O=C(Nc1cccc(F)c1)c1ccc(COC(Cn2ccnc2)c2ccc(Cl)cc2Cl)cc1 (centres unmarked)	Lodderomyces parapsilosis	microbial growth			MIC80	0.125 µg/mL (≈ 0.258 µM)
Oc1cc(O)c2c(c1)O[C@H](c1cc(O)c(O)c(O)c1)[C@@H](O)C2	Streptococcus sobrinus	microbial killing			MBC	400 µg/mL (≈ 1310 µM)
C/C(=N\c1nc(N)nc(/N=C(\C)c2c(O)c3ccccc3oc2=O)n1)c1c(O)c2ccccc2oc1=O	Aspergillus niger	microbial growth		48 h	MIC	31.2 µg/mL (≈ 62.7 µM)
O=c1oc2c(O)c(O)cc3c(=O)oc4c(O)c(O)cc1c4c23	Streptococcus sobrinus	microbial growth		24 h	MIC	100 µg/mL (≈ 331 µM)
C/C(=N\C(=O)/N=C(\C)c1c(O)c2ccccc2oc1=O)c1c(O)c2ccccc2oc1=O	Aspergillus niger	microbial growth		48 h	MIC	125 µg/mL (≈ 289 µM)
O=C(O[C@@H]1O[C@@H]2COC(=O)c3cc(O)c(O)c(O)c3-c3c(cc(O)c(O)c3O)C(=O)O[C@H]([C@H]1O)[C@@H]2O)c1cc(O)c(O)c(O)c1	Streptococcus sobrinus	microbial growth		24 h	MIC	200 µg/mL (≈ 315 µM)
O=C(Nc1ccc2cccnc2c1)c1ccc(COC(Cn2ccnc2)c2ccc(Cl)cc2Cl)cc1 (centres unmarked)	Lodderomyces parapsilosis	microbial growth			MIC80	2 µg/mL (≈ 3.87 µM)
